# Measurements reported in ChEMBL document CHEMBL2029317, “(Z)-2-(2-bromophenyl)-3-{[4-(1-methyl-piperazine)amino]phenyl}acrylonitrile (DG172): an orally bioavailable PPARβ/δ-selective ligand with inverse agonistic properties” (J Med Chem, 2012).
# Active and inactive are the calls of the source. The calls are words filed in the database; no cut-off is given here.
# Columns and labels:
# [1] = target: T1, Peroxisome proliferator-activated receptor delta (Mus musculus) (UniProt P35396); test: Antagonist activity at PPARbeta/delta in mouse NIH3T3 cells coexpressing LexA assessed as decrease in L165,041-induced transcriptional activation at 1 uM after 48 hrs by luciferase reporter gene assay relative to control; assay type: functional, cell-based
# T1 sequence (whole entry): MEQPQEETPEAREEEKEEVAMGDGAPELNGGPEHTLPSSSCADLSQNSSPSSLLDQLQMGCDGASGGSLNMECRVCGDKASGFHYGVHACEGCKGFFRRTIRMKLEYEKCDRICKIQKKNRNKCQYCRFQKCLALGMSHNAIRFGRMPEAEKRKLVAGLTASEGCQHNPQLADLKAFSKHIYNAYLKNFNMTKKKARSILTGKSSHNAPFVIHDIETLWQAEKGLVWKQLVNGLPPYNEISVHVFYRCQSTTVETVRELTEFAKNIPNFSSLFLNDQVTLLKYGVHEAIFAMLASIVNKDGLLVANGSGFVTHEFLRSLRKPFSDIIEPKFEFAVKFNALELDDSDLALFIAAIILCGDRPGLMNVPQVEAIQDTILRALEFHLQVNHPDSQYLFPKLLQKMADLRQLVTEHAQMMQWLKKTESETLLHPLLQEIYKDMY
# Summary of the method: (§1)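 NIH3T3 cells were transfected with LexA-PPARα, -PPARβ/δ or -PPARγ fusion plasmids plus the 7L-TATAi luciferase reporter. From 4 h post-transfection, cells received inhibitory ligand (1 μM) for 48 h. Agonists followed: GW7647 300 nM (PPARα), L165,041 1 μM (PPARβ/δ) or GW1929 300 nM (PPARγ), or agonist solvent. Induction is luciferase activity with agonist relative to solvent; triplicates with t test.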
# [2] = target: T1, Peroxisome proliferator-activated receptor delta (Mus musculus); conditions: 1 uM
# [3] = Half life in CD1 mouse at 5 mg/kg, po; assay type: ADME, organism-based; parameters: dose 5 mg/kg, route oral; conditions: in vivo
# Summary of the method: (§2)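 Male CD-1 mice dosed iv by tail vein (1 mg/kg) or po by gastric gavage (5 mg/kg). Vehicle was DMSO/Solutol HS 15/PBS pH 7.4 (5/5/90, v/v/v). Blood was taken at eight time points from 10 min to 12 h, by parallel sampling of three mice per point. Plasma was acetonitrile-precipitated and analysed by HPLC-MS/MS, and basic PK parameters were derived.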
# [4] = Cmax in CD1 mouse at 5 mg/kg, po; assay type: ADME, organism-based; parameters: dose 5 mg/kg, route oral; conditions: in vivo; summary of the method: as §2
# [5] = Half life in CD1 mouse plasma at 1 mg/kg, iv; assay type: ADME, organism-based; parameters: dose 1 mg/kg, route intravenous; summary of the method: as §2
# [6] = target: T2, Peroxisome proliferator-activated receptor delta (Mus musculus, UniProt P35396); test: Inverse agonist activity at PPARbeta/delta in mouse C2C12 cells assessed as inhibition of Angptl4 expression after 24 hrs by RT-qPCR analysis; assay type: functional, cell-based
# T2 sequence (P35396 whole entry): T1 sequence (whole entry)
# [7] = Oral bioavailability in CD1 mouse at 5 mg/kg; assay type: ADME, organism-based; conditions: in vivo; summary of the method: as §2
# [8] = system: Macrophage; test: Inhibition of Angptl expression in mouse Ppard-knock out macrophages at 1 uM after 6 hrs by RT-qPCR analysis; assay type: functional, cell-based
# Summary of the method: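 Macrophages from Ppard null and wild-type mice were treated with compound (1 μM), agonist L165,041 (500 nM) or DMSO solvent for 6 h. Angptl4 mRNA was measured by RT-qPCR with L27 as the normalizer.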
# [9] = system: Mus musculus; test: AUC (infinity) in CD1 mouse at 5 mg/kg, po; assay type: ADME, organism-based, Plasma; parameters: time infinity, dose 5 mg/kg, route oral; conditions: in vivo; summary of the method: as §2
# [10] = target: T3, Peroxisome proliferator-activated receptor gamma (Mus musculus) (UniProt P37238); test: Antagonist activity at PPARgamma in mouse NIH3T3 cells coexpressing LexA assessed as decrease in GW1929-induced transcriptional activation at 1 uM after 48 hrs by luciferase reporter gene assay relative to control; assay type: functional, cell-based; summary of the method: as §1
# T3 sequence (whole entry): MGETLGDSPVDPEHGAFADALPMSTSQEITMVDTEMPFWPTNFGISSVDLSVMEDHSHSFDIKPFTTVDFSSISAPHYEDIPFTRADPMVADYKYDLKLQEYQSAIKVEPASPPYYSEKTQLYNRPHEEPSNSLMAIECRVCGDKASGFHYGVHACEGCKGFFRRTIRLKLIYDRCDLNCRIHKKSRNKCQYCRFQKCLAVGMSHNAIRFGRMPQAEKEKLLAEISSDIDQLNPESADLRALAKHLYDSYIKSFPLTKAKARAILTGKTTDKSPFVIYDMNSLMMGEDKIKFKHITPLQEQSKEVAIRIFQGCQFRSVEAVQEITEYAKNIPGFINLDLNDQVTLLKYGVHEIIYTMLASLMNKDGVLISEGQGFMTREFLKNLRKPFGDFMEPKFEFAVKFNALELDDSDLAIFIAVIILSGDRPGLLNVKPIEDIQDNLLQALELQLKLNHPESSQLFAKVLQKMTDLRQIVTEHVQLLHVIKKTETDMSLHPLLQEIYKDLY
# [11] = target: T1, Peroxisome proliferator-activated receptor delta (Mus musculus); test: Displacement of fluormone Pan-PPAR Green from mouse recombinant GST-tagged PPARbeta/delta LBD after 60 mins by TR-FRET assay
# [12] = Drug uptake in CD1 mouse blood at 5 mg/kg, po up to 30 mins
Activity [1],inhibition [2],half-life [3] [min],Cmax [4] [ng/mL],half-life [5] [min],IC50 [6] [nM],bioavailability [7] [%],AUC [9] [ng·h/mL],Activity [10],Activity [11],concentration at 0.5 h [12] [ng/mL],Compound,inhibition [8]
Active,Active,634,94,76,9.5,72,137,inactive,–,–,CN1CCN(c2ccc(/C=C(\C#N)c3ccccc3Br)cc2)CC1,inactive
Active,–,–,–,76,52,–,–,inactive,Active,≤ 6,CN(C)c1ccc(/C=C(\C#N)c2ccccc2Cl)cc1,–
